Compound activity from PubChem.
Only some compounds are listed: those with a hit (about 3.5% of all), similar ones and a draw of the others.
Efa HMGR inh – inhibitors of E. faecalis class II HMGR, primary screen, biochemical, Enterococcus faecalis; HMG-CoA reductase (Enterococcus faecalis, mvaE); purified E. faecalis HMGR, NADPH absorbance 340 nm kinetic; inhibition, % at 10 µM; 190,000 compounds, 0.41% hits; AID 1066, 2008;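 active = inhibition above a set limit, the median over all tested compounds plus 3 SD, cut at about 9.5% in these data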;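 note: enzyme runs in reverse so mevalonate oxidation gives rising NADPH absorbance; 0% = complete reaction with DMSO and 100% = background rate lacking mevalonate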
Yeast life ext – compounds extending yeast replicative lifespan, primary screen, S. cerevisiae, OD615; S. cerevisiae growth with nicotinamide; deaD strain in restrictive glucose medium; 130,000 compounds, 0.68% hits; inhibition of the nicotinamide effect, % at 10 µM;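 active = inhibition above a set limit, placed 3 SD over the median of all compounds, cut at about 26% in these data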;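 note: 0% = nicotinamide-treated wells and 100% = cells grown without nicotinamide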
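Assay system: engineered S. cerevisiae DeaD replicative-lifespan strain, galactose-grown log-phase cells; Buffer or medium: CSMM-D glucose medium, restrictive; Probe or stimulus: nicotinamide 1.5 mM; Compound: single dose 10 µM compound, 0.25% DMSO; Schedule: 4 h preincubation then 48 h treatment at 30 °C; Technique: OD615 measurement.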
MT stabilizer – microtubule stabilizers in HeLa cells, primary screen, imaging, high-content imaging; HeLa tubulin immunostaining HCS, 24 h; share of cells brighter than vehicle mean+2SD; 200,000 compounds, 0.83% hits; AID 2205, 2009; % tubulin-high responders, % at 10 µM;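 active = plate Z-score above 3 for both tubulin-high and condensed-nucleus cell shares, with cell loss under 80%, at 10 µM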;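 note: anti alpha tubulin signal scored within the nucleus-defined area of each cell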
bCat nuc transl – modulators of beta-catenin nuclear translocation, primary screen, imaging, HeLa cells, immunofluorescence, high-content; nuclear translocation activity, % at 5 µM; 190,000 compounds, 0.3% hits; AID 1665, 2009;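 active = nuclear translocation activity above 50% at 5 µM, with a well cell count of 50 or more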;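 note: per-cell ratio of nuclear to cytoplasmic median beta-catenin stain intensity; plate controls were DMSO negative control for no effect and GSK-3 inhibitor IX positive control for full effect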
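Technique: fluorescence imaging of beta-catenin antibody stain plus DAPI / Material: human HeLa cell line / Incubation: compound treatment 24 h, 37°C, 5% CO2 / Read-out basis: % activation of per-cell nuclear versus cytoplasmic median beta-catenin signal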
Yeast growth inh – growth inhibitors of yeast BB579 in restrictive medium, primary screen, yeast lifespan-shortening project, S. cerevisiae; OD615, 48 h; inhibition, % at 10 µM; 140,000 compounds, 0.51% hits;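 active = inhibition above a set limit, 3 SD over the mean compound inhibition, cut at about 44% in these data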
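Assay system: S. cerevisiae DeaD strain BB579 yeast. Medium: CSMM-D restrictive synthetic medium containing dextrose (glucose). Times: 4 h cell preincubation, 48 h compound exposure, 30 °C humidified. Signal: OD615 turbidity measurement. Benchmarks: positive control amphotericin B 10 µg/mL.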
RAM network inh – inhibitors of the yeast RAM network, primary screen, dse1pr::URA3 reporter, 5-FOA selection; S. cerevisiae dse1pr::URA3 reporter, 5-FOA growth OD615, 2 d; analog-sensitive cbk1-as2 kinase mutant strain; inhibition, % at 50 µM; 190,000 compounds, 1.8% hits;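 active = inhibition above a set limit, 3 SD over mean compound inhibition, cut at about 8.4% in these data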;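 note: 0% = DMSO-only wells with no growth and 100% = 10 µM 1-NA-PP1 full growth; inhibition rescues growth on 5-FOA so higher OD means more RAM inhibition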
Starred values were filed as active, the others as inactive.

What do the screens show for `Cc1cc(C(=O)N/N=C2\CC(=O)c3ccccc32)c(C)n1-c1ccccc1`?
Efa HMGR inh: 3; MT stabilizer: 4; bCat nuc transl: -8; RAM network inh: 5

What do the screens show for `Cc1ccc(C2(C)NC(=O)N(CC(=O)Nc3c(C)n(C)n(-c4ccccc4)c3=O)C2=O)cc1` (stereo not drawn)?
Efa HMGR inh: 13*; Yeast life ext: 3; MT stabilizer: 5; bCat nuc transl: 2; Yeast growth inh: -30; RAM network inh: -1

How did COc1ccc(CNC(=O)C2CC(c3ccc(OC)cc3)=NO2)cc1 (stereo not drawn) do in these assays?
Efa HMGR inh: -1; Yeast life ext: -20; MT stabilizer: 5; bCat nuc transl: 0; Yeast growth inh: -30; RAM network inh: 3

Results for Cc1ccc(CN2CCN(CC(=O)N/N=C/c3ccc(C)o3)CC2)cc1 ?
bCat nuc transl: 1

How did COc1cccc(/C=C2\Oc3cc(OC(=O)N4CCOCC4)ccc3C2=O)c1 do in these assays?
bCat nuc transl: 0

How did CSCCC(NS(=O)(=O)c1ccc(Cl)cc1)C(=O)OCc1cccc(Cl)c1 (stereo not drawn) do in these assays?
Efa HMGR inh: 0; Yeast life ext: 19; MT stabilizer: 1; bCat nuc transl: -1; Yeast growth inh: -32; RAM network inh: 8.5*

Results for CC(=O)NCCn1c(SCc2cc(F)ccc2F)nc2ccccc2c1=O ?
Efa HMGR inh: -1; Yeast life ext: -5; MT stabilizer: 3; Yeast growth inh: -52; RAM network inh: 5

Results for CC1(C)CC(=O)C(C(C2=C(O)CC(C)(C)CC2=O)c2ccc([N+](=O)[O-])cc2)C(=O)C1 (stereo not drawn) ?
Efa HMGR inh: 2; Yeast life ext: 38*; MT stabilizer: 4; bCat nuc transl: -3; Yeast growth inh: -31; RAM network inh: 2

How did CC1CCC2C(=O)N(c3ccc(S(=O)(=O)c4ccccc4)cc3)C(=O)C2C1 (stereo not drawn) do in these assays?
Efa HMGR inh: -2; Yeast life ext: 4; MT stabilizer: 5; bCat nuc transl: -1; Yeast growth inh: -35; RAM network inh: 5

Results for CC1=CC2=NC(=O)/C(=C\c3ccc(-c4cccc(Cl)c4)o3)C(=N)N2O1 ?
Efa HMGR inh: -7; Yeast life ext: -6; MT stabilizer: 20*; bCat nuc transl: 119*; Yeast growth inh: -18; RAM network inh: 5

What do the screens show for `CCOC(=O)c1nnn(-c2nonc2-n2cccc2)c1CCl`?
Efa HMGR inh: -5; Yeast life ext: 55*; MT stabilizer: 7; bCat nuc transl: 29; Yeast growth inh: -21; RAM network inh: 1

What do the screens show for `O/N=C/c1ccc(OCc2ccccc2)c(Cl)c1`?
Efa HMGR inh: -2; Yeast life ext: -5; MT stabilizer: 5; bCat nuc transl: -5; Yeast growth inh: -20; RAM network inh: -2

Results for CCn1c(SCC(=O)Nc2nc3ccccc3s2)nnc1-c1ccc(OC)cc1 ?
Efa HMGR inh: -4; Yeast life ext: -3; MT stabilizer: 4; bCat nuc transl: 3; Yeast growth inh: -19; RAM network inh: 9.8*

What do the screens show for `C/C(N=Nc1nc2ccccc2s1)=N\Nc1ccccc1O`?
bCat nuc transl: 1

Results for CN(C)S(=O)(=O)c1cccc(NC(=S)NN=C(Cc2ccccc2)Cc2ccccc2)c1 ?
Efa HMGR inh: -1; Yeast life ext: -3; MT stabilizer: 2; bCat nuc transl: 1; Yeast growth inh: -8; RAM network inh: 10*

What do the screens show for `CCOC(=O)c1c(C)c(C(=O)Nc2cc(F)ccc2F)c(C)n1C`?
Efa HMGR inh: 4; Yeast life ext: -8; MT stabilizer: 13*; bCat nuc transl: 38; Yeast growth inh: -27; RAM network inh: 3

Results for COc1ccc(Nc2ncnc3scc(-c4ccc(OC)cc4)c23)cc1 ?
Efa HMGR inh: -4; Yeast life ext: -5; MT stabilizer: 13*; Yeast growth inh: -35; RAM network inh: 6

What do the screens show for `CS(=O)(=O)N(CC(=O)Nc1ccccc1Sc1ccccc1)c1cccc(Br)c1`?
Efa HMGR inh: 0; Yeast life ext: 2; MT stabilizer: 1; bCat nuc transl: -5; Yeast growth inh: -41; RAM network inh: 11*

How did CN(C)c1ccc(/C=C(/C(=O)c2ccc(Cl)cc2Cl)n2cncn2)cc1 do in these assays?
Efa HMGR inh: -5; Yeast life ext: 17; MT stabilizer: 9; bCat nuc transl: 10; Yeast growth inh: 3; RAM network inh: 1

What do the screens show for `CC(C)(C)c1ccc(-c2nc3n(c(=O)c2C#N)CCS3)cc1`?
Efa HMGR inh: -1; MT stabilizer: 3; bCat nuc transl: -1; RAM network inh: 0

Results for COc1ccc(C2CC(c3cccs3)=Nc3ccccc3S2)cc1 (stereo not drawn) ?
Efa HMGR inh: -2; MT stabilizer: 21*; bCat nuc transl: -1; Yeast growth inh: -40; RAM network inh: 1

Results for CN1CCc2c(sc3c2C(=O)NC(c2cccc(OC(=O)c4cccs4)c2)N3)C1 (stereo not drawn) ?
Efa HMGR inh: -7; Yeast life ext: -8; MT stabilizer: 5; bCat nuc transl: -1; Yeast growth inh: -20; RAM network inh: 0

How did CCCCP(=O)(CCCC)Cc1ccccc1 do in these assays?
Efa HMGR inh: -1; Yeast life ext: -7; MT stabilizer: 2; Yeast growth inh: -19; RAM network inh: -1

How did O=S(=O)(c1ccc(F)c(F)c1F)N1CCN(C(=S)Nc2ccccc2)CC1 do in these assays?
Efa HMGR inh: -3; MT stabilizer: 4; bCat nuc transl: -3; RAM network inh: 4

How did COc1ccccc1N1CCN(Cc2cc(Br)c(O)c3ncccc23)CC1 do in these assays?
Efa HMGR inh: 0; Yeast life ext: -16; MT stabilizer: 10; Yeast growth inh: 97*; RAM network inh: -1

How did CC(C)Nc1nc(-c2ccccc2)nc(-n2ccnc2)n1 do in these assays?
Efa HMGR inh: -7; Yeast life ext: -9; MT stabilizer: 5; bCat nuc transl: -4; Yeast growth inh: -23; RAM network inh: 2

How did O=C(O)c1nn(CCOc2cccc(Cl)c2)c(=O)c2ccccc12 do in these assays?
Efa HMGR inh: -1; MT stabilizer: 4; bCat nuc transl: 1; RAM network inh: 8.8*

Results for N/C(=N\OC(=O)COc1ccc2ccccc2c1Br)c1ccccn1 ?
Efa HMGR inh: 0; MT stabilizer: 1; bCat nuc transl: -1; RAM network inh: 9.1*

What do the screens show for `CC1CCCC(NC(=O)COC(=O)CCc2ccccc2)C1C` (stereo not drawn)?
Efa HMGR inh: -2; MT stabilizer: 1; bCat nuc transl: -3; RAM network inh: 0

What do the screens show for `O=C(CCc1nnc(-c2ccsc2)o1)N1CCCCC1CCn1ccnc1` (stereo not drawn)?
Efa HMGR inh: 0; MT stabilizer: 2; bCat nuc transl: -2; RAM network inh: 0

Results for Cc1cccn2c(=O)c3cc(S(=O)(=O)c4ccccc4)c(=N)n(CC4CCCO4)c3nc12 (stereo not drawn) ?
bCat nuc transl: 1

Results for CCCN(CC(=O)Nc1ccccc1C)C(=O)CCl ?
Efa HMGR inh: -3; MT stabilizer: 15; bCat nuc transl: 10; RAM network inh: 0
